Screening results: PubChem, several laboratories
Bcl-2 Bim block: inhibitors of Bim-Bcl-2 interaction, human; hit rate 0.06% among 190,000; inhibition, % at 10 µM; AID 950; Bead-based flow cytometry, Bim peptide-Bcl-2 binding; P10415; in the data active = inhibition above about 40%
Bim-Bcl-B: disrupts Bim peptide binding to human Bcl-B; Q9HD36; bead-based flow cytometry; inhibition, % at 10 µM; hit rate 0.073% among 190,000; AID 951
Target sequence (Q9HD36 whole entry, looked up): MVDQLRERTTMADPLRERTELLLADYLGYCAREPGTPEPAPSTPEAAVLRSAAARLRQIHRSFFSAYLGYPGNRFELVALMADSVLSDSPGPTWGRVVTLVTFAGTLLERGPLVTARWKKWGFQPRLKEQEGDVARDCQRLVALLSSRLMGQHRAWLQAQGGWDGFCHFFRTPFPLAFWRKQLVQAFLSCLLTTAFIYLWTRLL
Bim-Bcl-W: disrupts Bim peptide binding to human Bcl-W; Q92843; bead-based flow cytometry; inhibition, % at 10 µM; hit rate 0.02% among 190,000;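 also: higher means less fluorescent Bim peptide bound to Bcl-W beads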
Bfl-1 Bim block: human Bim-Bfl-1 interaction inhibition. Bead-based flow cytometry, Bim-Bfl-1 binding inhibition. inhibition, % at 10 µM. hit rate 0.12% among 190,000. Q16548
Bcl-XL Bim block: inhibitors of Bim-Bcl-XL interaction, human; Bim peptide-Bcl-XL binding, bead flow cytometry, fluorescence; Q07817; hit rate 0.04% among 190,000; inhibition, % at 10 µM
Mdm2 ligase inh: blocks human Mdm2 ubiquitin ligase activity; cell-based MDM2 ubiquitination luciferase reporter, 2 h; 0 = plate control, 100 = twice control, blank-subtracted; signal enhancement, % at 5 µM; hit rate 0.11% among 210,000; AID 1230;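 active = signal enhancement of 30% or more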;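 also: luminescence tracks abundance of the self-degrading MDM2-luciferase fusion protein; higher signal means inhibition of MDM2 E3 ligase activity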
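Material: Stable MDM2–luciferase fusion reporter cells | Amount: 2000 cells seeded into each well | Dosing: One concentration, 5 µM, with 0.2% DMSO | Incubation: 4 h cell settling then 2 h compound exposure, 37 °C | Measured by: Luciferase luminescence | Read-out basis: % enhancement relative to plate controls after blank subtraction | Benchmarks: Control and blank well means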
Bim-Bcl-XL DR: dose-response confirmed modulator of Bim binding to human Bcl-XL | AID 2084 | 40 tested, under 10 active | bead-based flow cytometry | inhibition of binding at 100 µM | shares compounds with Bfl-1 Bim block; call rule not given here
Each line names hits and unclear results; the compound was inactive in the other large screens (follow-up assays come after a bar, where shown). Hits are enriched below; roughly 0.27% of the tested compounds scored in any of these assays. Rule as the data show it, unless noted: active = inhibition above about 40%.

COc1ccc(N2C(=O)C(Cl)=C(Oc3cccc(OC)c3)C2=O)cc1	Bfl-1 Bim block 43 | Bim-Bcl-XL DR inactive
CC1CCN(C(=O)CSc2nnc(-c3cccnc3)n2C2CCCCC2)CC1	none
Oc1ccc(NCc2ccccc2OCc2ccccc2)cc1	none | Bim-Bcl-XL DR inactive
O=[N+]([O-])c1c(NCCCO)cc(Sc2nc3ccccc3s2)c2nonc12	Bfl-1 Bim block 61 | Bim-Bcl-XL DR inactive
CCN(CC)c1ccc(C(=O)O)cc1	none
Cc1cc(C)c(C)c(Oc2ncnc(N)c2[N+](=O)[O-])c1	none
O=C(NCc1ccccc1)c1ccc2nc(-c3ccco3)c(-c3ccco3)nc2c1	Bfl-1 Bim block 43 | Bim-Bcl-XL DR inactive
